Data reported in ChEMBL document CHEMBL3588803, “Design, synthesis and pharmacology of 1,1-bistrifluoromethylcarbinol derivatives as liver X receptor β-selective agonists” (Bioorg Med Chem Lett, 2015).

Legend:
[1] = Plasma concentration in CE-2 chow diet-fed golden Syrian hamster assessed as 4-(4-(1,1,1,3,3,3-Hexafluoro-2-hydroxypropan-2-yl)-2,6-di-n-propylphenoxy)-butanoic acid level at 100 mg/kg, po after 0.5 hrs by HPLC-LC-MS/MS method; assay type: ADME, organism-based, Mesocricetus auratus; settings: in vivo
Summary of the method: (§1)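 Hamsters on chow diet received a single oral dose of 100 mg/kg. Heparin plasma was drawn from a forearm vein at 0.5, 1, 2, 3, 4, 6, 8, 10 and 24 h after dosing. Concentrations of parent drug and its carboxylic acid metabolite were measured in plasma.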

[2] = Plasma concentration in CE-2 chow diet-fed golden Syrian hamster at 100 mg/kg, po after 10 hrs by HPLC-LC-MS/MS method; assay type: ADME, organism-based, Mesocricetus auratus; summary of the method: as §1
[3] = Plasma concentration in CE-2 chow diet-fed golden Syrian hamster at 100 mg/kg, po after 6 hrs by HPLC-LC-MS/MS method; assay type: ADME, organism-based, Mesocricetus auratus; summary of the method: as §1
[4] = system: Hamster; experiment: Increase in ABCA1 gene expression in Bio F1B hamster peripheral blood at 10 mg/kg, po; assay type: functional, Cricetinae
[5] = system: Hamster; experiment: Hypolipidemic effect in Bio F1B hamster fed with high fat and cholesterol diet assessed as HDL-cholesterol level at 30 mg/kg, po relative to control; assay type: functional, Cricetinae
[6] = system: Hamster; experiment: Hypolipidemic effect in Bio F1B hamster fed with high fat and cholesterol diet assessed as total cholesterol level at 10 mg/kg, po relative to control; assay type: functional, Cricetinae
[7] = system: Hamster; experiment: Increase in ABCG5 gene expression in Bio F1B hamster intestine at 10 mg/kg, po; assay type: functional, Cricetinae
[8] = Plasma concentration in CE-2 chow diet-fed golden Syrian hamster assessed as 4-(4-(1,1,1,3,3,3-Hexafluoro-2-hydroxypropan-2-yl)-2,6-di-n-propylphenoxy)-butanoic acid level at 100 mg/kg, po after 6 hrs by HPLC-LC-MS/MS method; assay type: ADME, organism-based, Mesocricetus auratus; settings: in vivo; summary of the method: as §1
[9] = system: Hamster; experiment: Increase in ABCG8 gene expression in Bio F1B hamster intestine at 10 mg/kg, po; assay type: functional, Cricetinae
[10] = Plasma concentration in CE-2 chow diet-fed golden Syrian hamster assessed as 4-(4-(1,1,1,3,3,3-Hexafluoro-2-hydroxypropan-2-yl)-2,6-di-n-propylphenoxy)-butanoic acid level at 100 mg/kg, po after 4 hrs by HPLC-LC-MS/MS method; assay type: ADME, organism-based, Mesocricetus auratus; settings: in vivo; summary of the method: as §1
[11] = Plasma concentration in CE-2 chow diet-fed golden Syrian hamster at 100 mg/kg, po after 0.5 hrs by HPLC-LC-MS/MS method; assay type: ADME, organism-based, Mesocricetus auratus; summary of the method: as §1
[12] = Plasma concentration in CE-2 chow diet-fed golden Syrian hamster assessed as 4-(4-(1,1,1,3,3,3-Hexafluoro-2-hydroxypropan-2-yl)-2,6-di-n-propylphenoxy)-butanoic acid level at 100 mg/kg, po after 3 hrs by HPLC-LC-MS/MS method; assay type: ADME, organism-based, Mesocricetus auratus; settings: in vivo; summary of the method: as §1

## CCCc1cc(C(O)(C(F)(F)F)C(F)(F)F)cc(CCC)c1OCCCCN1C(=O)NC(C)(c2ccc(OC(C)C)cc2)C1=O (configuration not stated)
[1]
  Cp: 52 ng/mL
[2]
  concentration at 10 h: 110 nM
[3]
  concentration at 6 h: 630 nM
[4]
  fold change (FC): 1
[5]
  Activity: 92%
[6]
  Activity: 87%
[7]
  fold change (FC): 1.2
[8]
  Cp: 641 ng/mL
[9]
  fold change (FC): 1.3
[10]
  Cp: 529 ng/mL
[11]
  concentration at 0.5 h: 310 nM
[12]
  Cp: 409 ng/mL
